Data taken from ChEMBL document CHEMBL4689842, “EUbOPEN Chemogenomics Library wave 1” (2021).
“And” between values parts separate entries of the source, which are not always exact repeats. Equal entries are not always repeated.

System: U2OS
Experiment: Multiplex assay against U2OS
Assay type: toxicity, cell-based
Conditions: human
Summary of the method: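 Cells were classed with CellPathfinder machine-learning gating, first as Hoechst high-intensity objects or normal cells, then (normal cells) as healthy, pyknosed or fragmented nuclei, and finally (pyknosed cells) as mitotic or apoptotic. Staining of live cells at seeding used Hoechst33342, BioTracker Green Microtubule Cytoskeleton Dye, MitoTracker Red and Annexin V Alexa Fluor 680, with imaging on a CQ1 microscope at 37°C and 5% CO2 after compound addition. Tubulin, mitochondrial-mass and membrane-permeability phenotypes are per cents of healthy-nucleus cells.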

[1] = 12 h, 1 µM, compound concentration 1 uM, replicate 1
[2] = 12 h, 1 µM, compound concentration 1 uM, replicate 2
[3] = 12 h, 10 µM, compound concentration 10 uM, replicate 1
[4] = 12 h, 10 µM, compound concentration 10 uM, replicate 2
[5] = 24 h, 1 µM, compound concentration 1 uM, replicate 1
[6] = 24 h, 1 µM, compound concentration 1 uM, replicate 2
[7] = 24 h, 10 µM, compound concentration 10 uM, replicate 1
[8] = 24 h, 10 µM, compound concentration 10 uM, replicate 2
[9] = 48 h, 1 µM, compound concentration 1 uM, replicate 1
[10] = 48 h, 1 µM, compound concentration 1 uM, replicate 2
[11] = 48 h, 10 µM, compound concentration 10 uM, replicate 1
[12] = 48 h, 10 µM, compound concentration 10 uM, replicate 2

## c1cn2cc(-c3ccc4cn[nH]c4c3)nc(Nc3ccc(N4CCOCC4)cc3)c2n1 [ENTOSPLETINIB]
[1]
  Population Apoptotic (%): 32%
  Population Fragmented Nuclei (%): 13%
  Population Healthy Nuclei (%): 66%
  Population Hoechst High Intensity Objects (%): 4%
  Population Membrane Permeable-Phenotype (%): 13%
  Population Mitochondria Different-Phenotype (%): 36%
  Population Mitotic Cells (%): 67%
  Population Normal (%): 95%
  Population Pyknosed Nuclei (%): 20%
  Population Tubulin-Different-Phenotype (%): 41%
  Total Cell Count: 172
[2]
  Population Apoptotic (%): 40%
  Population Fragmented Nuclei (%): 16%
  Population Healthy Nuclei (%): 73%
  Population Hoechst High Intensity Objects (%): 5%
  Population Membrane Permeable-Phenotype (%): 10%
  Population Mitochondria Different-Phenotype (%): 23%
  Population Mitotic Cells (%): 60%
  Population Normal (%): 94%
  Population Pyknosed Nuclei (%): 9%
  Population Tubulin-Different-Phenotype (%): 25%
  Total Cell Count: 59
[3]
  Population Apoptotic (%): 76%
  Population Fragmented Nuclei (%): 37%
  Population Healthy Nuclei (%): 7%
  Population Membrane Permeable-Phenotype (%): 12%
  Population Mitochondria Different-Phenotype (%): 61%
  Population Mitotic Cells (%): 23%
  Population Pyknosed Nuclei (%): 55%
  Population Tubulin-Different-Phenotype (%): 73%
  Total Cell Count: 161
[4]
  Population Apoptotic (%): 92%
  Population Fragmented Nuclei (%): 30%
  Population Healthy Nuclei (%): 2%
  Population Hoechst High Intensity Objects (%): 25%
  Population Membrane Permeable-Phenotype (%): 21%
  Population Mitochondria Different-Phenotype (%): 82%
  Population Mitotic Cells (%): 7%
  Population Normal (%): 74%
  Population Pyknosed Nuclei (%): 67%
  Population Tubulin-Different-Phenotype (%): 78%
  Total Cell Count: 56
[5]
  Population Apoptotic (%): 37%
  Population Fragmented Nuclei (%): 12%
  Population Healthy Nuclei (%): 70%
  Population Membrane Permeable-Phenotype (%): 4%
  Population Mitochondria Different-Phenotype (%): 33%
  Population Mitotic Cells (%): 62%
  Population Pyknosed Nuclei (%): 16%
  Population Tubulin-Different-Phenotype (%): 24%
  Total Cell Count: 182
[6]
  Population Apoptotic (%): 14%
  Population Fragmented Nuclei (%): 14%
  Population Healthy Nuclei (%): 74%
  Population Hoechst High Intensity Objects (%): 4%
  Population Membrane Permeable-Phenotype (%): 17%
  Population Mitochondria Different-Phenotype (%): 15%
  Population Mitotic Cells (%): 85%
  Population Normal (%): 95%
  Population Pyknosed Nuclei (%): 11%
  Population Tubulin-Different-Phenotype (%): 21%
  Total Cell Count: 78
[7]
  Population Apoptotic (%): 70%
  Population Fragmented Nuclei (%): 35%
  Population Healthy Nuclei (%): 6%
  Population Hoechst High Intensity Objects (%): 23%
  Population Membrane Permeable-Phenotype (%): 7%
  Population Mitochondria Different-Phenotype (%): 49%
  Population Mitotic Cells (%): 29%
  Population Normal (%): 76%
  Population Pyknosed Nuclei (%): 57%
  Population Tubulin-Different-Phenotype (%): 53%
  Total Cell Count: 186
[8]
  Population Apoptotic (%): 89%
  Population Fragmented Nuclei (%): 33%
  Population Healthy Nuclei (%): 2%
  Population Hoechst High Intensity Objects (%): 26%
  Population Membrane Permeable-Phenotype (%): 8%
  Population Mitochondria Different-Phenotype (%): 36%
  Population Mitotic Cells (%): 10%
  Population Normal (%): 73%
  Population Pyknosed Nuclei (%): 64%
  Population Tubulin-Different-Phenotype (%): 20%
  Total Cell Count: 65
[9]
  Population Apoptotic (%): 46%
  Population Fragmented Nuclei (%): 9%
  Population Membrane Permeable-Phenotype (%): 4%
  Population Mitochondria Different-Phenotype (%): 14%
  Population Mitotic Cells (%): 53%
  Population Pyknosed Nuclei (%): 12%
  Population Tubulin-Different-Phenotype (%): 13%
  Total Cell Count: 206
[10]
  Population Apoptotic (%): 37%
  Population Fragmented Nuclei (%): 11%
  Population Healthy Nuclei (%): 77%
  Population Hoechst High Intensity Objects (%): 3%
  Population Membrane Permeable-Phenotype (%): 22%
  Population Mitochondria Different-Phenotype (%): 20%
  Population Mitotic Cells (%): 62%
  Population Normal (%): 96%
  Population Pyknosed Nuclei (%): 10%
  Population Tubulin-Different-Phenotype (%): 22%
  Total Cell Count: 111
[11]
  Population Apoptotic (%): 59%
  Population Fragmented Nuclei (%): 33%
  Population Healthy Nuclei (%): 7%
  Population Hoechst High Intensity Objects (%): 29%
  Population Membrane Permeable-Phenotype (%): 7%
  Population Mitochondria Different-Phenotype (%): 21%
  Population Mitotic Cells (%): 40%
  Population Normal (%): 70%
  Population Pyknosed Nuclei (%): 58%
  Population Tubulin-Different-Phenotype (%): 16%
  Total Cell Count: 232
[12]
  Population Apoptotic (%): 82%
  Population Fragmented Nuclei (%): 34%
  Population Healthy Nuclei (%): 2%
  Population Hoechst High Intensity Objects (%): 28%
  Population Membrane Permeable-Phenotype (%): 20%
  Population Mitochondria Different-Phenotype (%): 30%
  Population Mitotic Cells (%): 17%
  Population Normal (%): 71%
  Population Pyknosed Nuclei (%): 63%
  Population Tubulin-Different-Phenotype (%): 20%
  Total Cell Count: 79

## Cn1cncc1[C@@](O)(COc1ccc(C#N)cc1-c1ccc(OC(F)(F)F)cc1)c1ccc(C#N)cc1 [A-108]
[3]
  Population Apoptotic (%): 38% and 53%
  Population Healthy Nuclei (%): 70% and 84%
  Population Hoechst High Intensity Objects (%): 3%
  Population Membrane Permeable-Phenotype (%): 31% and 17%
  Population Mitochondria Different-Phenotype (%): 42% and 25%
  Population Mitotic Cells (%): 61% and 46%
  Population Normal (%): 96%
  Population Pyknosed Nuclei (%): 17% and 11%
  Total Cell Count: 188 and 136
[4]
  Population Apoptotic (%): 43% and 50%
  Population Healthy Nuclei (%): 60% and 90%
  Population Hoechst High Intensity Objects (%): 19% and 8%
  Population Mitochondria Different-Phenotype (%): 63% and 21%
  Population Mitotic Cells (%): 56% and 50%
  Population Normal (%): 80% and 91%
  Total Cell Count: 101 and 164
[7]
  Population Fragmented Nuclei (%): 8% and 3%
  Population Healthy Nuclei (%): 74% and 86%
  Population Hoechst High Intensity Objects (%): 2% and 4%
  Population Membrane Permeable-Phenotype (%): 29% and 11%
  Population Mitochondria Different-Phenotype (%): 37% and 20%
  Population Mitotic Cells (%): 28% and 77%
  Population Normal (%): 97% and 95%
  Population Pyknosed Nuclei (%): 17% and 10%
  Total Cell Count: 190 and 184
[8]
  Population Apoptotic (%): 80% and 45%
  Population Fragmented Nuclei (%): 18%
  Population Healthy Nuclei (%): 55% and 85%
  Population Hoechst High Intensity Objects (%): 7%
  Population Mitochondria Different-Phenotype (%): 75% and 28%
  Population Mitotic Cells (%): 19% and 54%
  Population Normal (%): 92%
  Population Tubulin-Different-Phenotype (%): 73% and 25%
  Total Cell Count: 88 and 199
